Measurements published in ChEMBL document CHEMBL1152657, “1-(2-((Z)-6-(2-(Trifluoromethyl)phenyl)hexa-3-en-1,5-diynyl)phenyl)piperidin-2-one as a new potent apoptosis agent” (2009).
Calls of active or inactive are those of the source. The rule behind the calls is not given here.

These molecules were tested on K562 (assay: Growth inhibition of human K562 cells).
Format: functional
Summary of the method: (§1)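 Tested in the NCI in vitro antitumor screening protocol on human tumor lines. The value is the concentration giving 50% reduction in cell growth.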

First: O=C1CCCCN1c1ccccc1C#C/C=C\C#Cc1ccccc1C(F)(F)F
Second: CCC(=O)Nc1ccccc1C#C/C=C\C#Cc1ccccc1SC
The GI50 of the first is 3.7-fold higher: 8560 nM for the first, 2290 nM for the second.

Each molecule was assayed on CCRF-CEM (assay: Growth inhibition of human CCRF-CEM cells).
Format: functional
Summary of the method: as §1

Compared with `O=C1CCCCN1c1ccccc1C#C/C=C\C#Cc1ccccc1C(F)(F)F`, `CCC(=O)Nc1ccccc1C#C/C=C\C#Cc1ccccc1SC` is 2-fold lower in GI50: 1560 nM for the first, 790 nM for the second.

What follows are molecules tested on HOP-62 (assay: Growth inhibition of human HOP62 cells).
Format: functional
Summary of the method: as §1

Going from `O=C1CCCCN1c1ccccc1C#C/C=C\C#Cc1ccccc1C(F)(F)F` to `CCC(=O)Nc1ccccc1C#C/C=C\C#Cc1ccccc1SC`, the GI50 rises from 890 nM to 2520 nM (2.8-fold).

Each molecule was assayed on HCT-15 (assay: Growth inhibition of human HCT15 cells).
Format: functional
Summary of the method: as §1

Going from `O=C1CCCCN1c1ccccc1C#C/C=C\C#Cc1ccccc1C(F)(F)F` to `CCC(=O)Nc1ccccc1C#C/C=C\C#Cc1ccccc1SC`, the GI50 rises from 1530 nM to 3350 nM (2.2-fold).

Each molecule was assayed on HCC 2998 (assay: Growth inhibition of human HCC2998 cells).
Format: functional
Summary of the method: as §1

Compared with `O=C1CCCCN1c1ccccc1C#C/C=C\C#Cc1ccccc1C(F)(F)F`, `CCC(=O)Nc1ccccc1C#C/C=C\C#Cc1ccccc1SC` is 4.4-fold higher in GI50: 950 nM for the first, 4190 nM for the second.

These molecules were tested on SNB-75 (assay: Growth inhibition of human SNB75 cells).
Format: functional
Summary of the method: as §1

Going from `O=C1CCCCN1c1ccccc1C#C/C=C\C#Cc1ccccc1C(F)(F)F` to `CCC(=O)Nc1ccccc1C#C/C=C\C#Cc1ccccc1SC`, the GI50 falls from 1610 nM to 630 nM (2.6-fold).

These molecules were tested on M14 (assay: Growth inhibition of human M14 cells).
Format: functional
Summary of the method: as §1

Compared with `O=C1CCCCN1c1ccccc1C#C/C=C\C#Cc1ccccc1C(F)(F)F`, `CCC(=O)Nc1ccccc1C#C/C=C\C#Cc1ccccc1SC` is 2-fold higher in GI50: 900 nM for the first, 1790 nM for the second.

Each molecule was assayed on UACC-62 (assay: Growth inhibition of human UACC62 cells).
Format: functional
Summary of the method: as §1

`O=C1CCCCN1c1ccccc1C#C/C=C\C#Cc1ccccc1C(F)(F)F` and `CCC(=O)Nc1ccccc1C#C/C=C\C#Cc1ccccc1SC` are within 1.5-fold of each other in GI50: 1440 nM for the first, 1690 nM for the second.

Each molecule was assayed on OVCAR-3 (assay: Growth inhibition of human OVCAR-3 cells).
Format: functional
Summary of the method: as §1

Compared with `O=C1CCCCN1c1ccccc1C#C/C=C\C#Cc1ccccc1C(F)(F)F`, `CCC(=O)Nc1ccccc1C#C/C=C\C#Cc1ccccc1SC` is 2.1-fold higher in GI50: 870 nM for the first, 1790 nM for the second.

These molecules were tested on ACHN (assay: Growth inhibition of human ACHN cells).
Format: functional
Summary of the method: as §1

First: O=C1CCCCN1c1ccccc1C#C/C=C\C#Cc1ccccc1C(F)(F)F
Second: CCC(=O)Nc1ccccc1C#C/C=C\C#Cc1ccccc1SC
The GI50 of the first is 1.5-fold lower: 2670 nM for the first, 4080 nM for the second.

The molecules below were run on DU-145 (assay: Growth inhibition of human DU145 cells).
Format: functional
Summary of the method: as §1

`O=C1CCCCN1c1ccccc1C#C/C=C\C#Cc1ccccc1C(F)(F)F` and `CCC(=O)Nc1ccccc1C#C/C=C\C#Cc1ccccc1SC` are within 1.5-fold of each other in GI50: 1680 nM for the first, 1930 nM for the second.

These molecules were tested on MDA-MB-231 (assay: Growth inhibition of human MDA-MB-231 cells).
Format: functional
Summary of the method: as §1

Going from `O=C1CCCCN1c1ccccc1C#C/C=C\C#Cc1ccccc1C(F)(F)F` to `CCC(=O)Nc1ccccc1C#C/C=C\C#Cc1ccccc1SC`, the GI50 rises from 1160 nM to 2170 nM (1.9-fold).

What follows are molecules tested on MDA-MB-435 (assay: Growth inhibition of human MDA-MB-435 cells).
Format: functional
Summary of the method: as §1

`O=C1CCCCN1c1ccccc1C#C/C=C\C#Cc1ccccc1C(F)(F)F` and `CCC(=O)Nc1ccccc1C#C/C=C\C#Cc1ccccc1SC` are within 1.5-fold of each other in GI50: 600 nM for the first, 750 nM for the second.

Each molecule was assayed on K562 (assay: Cell cycle arrest in human K562 cells assessed as accumulation at G0/G1 phase at 10 uM after 24 hrs by flow cytometry).
Format: functional
Summary of the method: (§2)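 K-562 cells (RPMI 1640, 10% fetal calf serum, 37 °C, 5% CO2) were exposed for 24 h, then fixed in ice-cold 70% ethanol for 30 min. They were treated with RNase A (1 mg/ml, 37 °C, 30 min) and stained with propidium iodide and Triton X-100 solution for 30 min in the dark. DNA content was read on 10,000 events by flow cytometry, and the sub-G1 region was gated as apoptotic.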

Compared with `O=C1CCCCN1c1ccccc1C#C/C=C\C#Cc1ccccc1C(F)(F)F`, `CCC(=O)Nc1ccccc1C#C/C=C\C#Cc1ccccc1SC` is higher in Activity: 8.9% for the first, 22.7% for the second.

These molecules were tested on K562 (assay: Cell cycle arrest in human K562 cells assessed as accumulation at S phase at 10 uM after 24 hrs by flow cytometry).
Format: functional
Summary of the method: as §2

Going from `O=C1CCCCN1c1ccccc1C#C/C=C\C#Cc1ccccc1C(F)(F)F` to `CCC(=O)Nc1ccccc1C#C/C=C\C#Cc1ccccc1SC`, the Activity rises from 12.9% to 42.1%.

These molecules were tested on K562 (assay: Cell cycle arrest in human K562 cells assessed as accumulation at G2/M phase at 10 uM after 24 hrs by flow cytometry).
Format: functional
Summary of the method: as §2

First: O=C1CCCCN1c1ccccc1C#C/C=C\C#Cc1ccccc1C(F)(F)F
Second: CCC(=O)Nc1ccccc1C#C/C=C\C#Cc1ccccc1SC
The Activity of the first is higher: 78.3% for the first, 35.2% for the second.

These molecules were tested on K562 (assay: Cell cycle arrest in human K562 cells assessed as accumulation at SubG1 phase at 10 uM after 24 hrs by flow cytometry).
Format: functional
Summary of the method: as §2

Going from `O=C1CCCCN1c1ccccc1C#C/C=C\C#Cc1ccccc1C(F)(F)F` to `CCC(=O)Nc1ccccc1C#C/C=C\C#Cc1ccccc1SC`, the Activity falls from 23.9% to 9.8%.

Each molecule was assayed on K562 (assay: Cell cycle arrest in human K562 cells assessed as accumulation at G0/G1 phase at 50 uM after 24 hrs by flow cytometry).
Format: functional
Summary of the method: as §2

Compared with `O=C1CCCCN1c1ccccc1C#C/C=C\C#Cc1ccccc1C(F)(F)F`, `CCC(=O)Nc1ccccc1C#C/C=C\C#Cc1ccccc1SC` is lower in Activity: 40.3% for the first, 18.7% for the second.

These molecules were tested on K562 (assay: Cell cycle arrest in human K562 cells assessed as accumulation at S phase at 50 uM after 24 hrs by flow cytometry).
Format: functional
Summary of the method: as §2

Compared with `O=C1CCCCN1c1ccccc1C#C/C=C\C#Cc1ccccc1C(F)(F)F`, `CCC(=O)Nc1ccccc1C#C/C=C\C#Cc1ccccc1SC` is higher in Activity: 0% for the first, 12.7% for the second.

Each molecule was assayed on K562 (assay: Cell cycle arrest in human K562 cells assessed as accumulation at G2/M phase at 50 uM after 24 hrs by flow cytometry).
Format: functional
Summary of the method: as §2

Going from `O=C1CCCCN1c1ccccc1C#C/C=C\C#Cc1ccccc1C(F)(F)F` to `CCC(=O)Nc1ccccc1C#C/C=C\C#Cc1ccccc1SC`, the Activity rises from 59.7% to 68.5%.

Each molecule was assayed on K562 (assay: Cell cycle arrest in human K562 cells assessed as accumulation at SubG1 phase at 50 uM after 24 hrs by flow cytometry).
Format: functional
Summary of the method: as §2

First: O=C1CCCCN1c1ccccc1C#C/C=C\C#Cc1ccccc1C(F)(F)F
Second: CCC(=O)Nc1ccccc1C#C/C=C\C#Cc1ccccc1SC
The Activity of the first is higher: 31.57% for the first, 16.2% for the second.

What follows are molecules tested on K562 (assay: Cell cycle arrest in human K562 cells assessed as accumulation at G1 phase at 50 uM after 24 hrs by flow cytometry).
Format: functional
Summary of the method: as §2

In the case of `O=C1CCCCN1c1ccccc1C#C/C=C\C#Cc1ccccc1C(F)(F)F`, the Activity is reported as 27.7%.

The molecules below were run on K562 (assay: Cell cycle arrest in human K562 cells assessed as apoptotic cells at 50 uM after 24 hrs by flow cytometry).
Format: functional
Summary of the method: as §2

`O=C1CCCCN1c1ccccc1C#C/C=C\C#Cc1ccccc1C(F)(F)F` gave an Activity of 51%.

These molecules were tested on HeLa (assay: Induction of microtubule depolymerization in human HeLa cells at 50 uM after 2 hrs by immunocytochemistry).
Format: functional, cell-based
Summary of the method: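 HeLa cells were grown 24 h on coverslips, then treated at 37 °C. They were fixed in 4% paraformaldehyde for 5 min and permeabilized with 0.5% Triton X-100. After blocking with 5% goat serum/1% BSA, cells were stained with anti-ninein and anti-tubulin (45 min, 37 °C), then Alexa-conjugated secondaries and DAPI. Imaging was by confocal microscopy with a 100x objective.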

In the case of `O=C1CCCCN1c1ccccc1C#C/C=C\C#Cc1ccccc1C(F)(F)F`, the Activity is reported as “Active”.

What follows are molecules tested on K562 (assay: Induction of apoptosis in human K562 cells assessed as increase in caspase-3 activity by colorimetric assay).
Format: functional, cell-based
Summary of the method: (§3)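 Treated K-562 cells (1×10^6 cells/ml) were PBS-washed and lysed on ice for 10 min, and the cytosolic supernatant was cleared at 18,000 g. Protein was measured by BCA. Lysate protein was incubated with caspase-specific colorigenic substrate in 2X reaction buffer with 10 mM DTT at 37 °C for 1 h, and absorbance was read at 405 nm.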

`O=C1CCCCN1c1ccccc1C#C/C=C\C#Cc1ccccc1C(F)(F)F` was tested, and the Activity was “Dose-dependent effect”.

These molecules were tested on K562 (assay: Induction of apoptosis in human K562 cells assessed as increase in caspase-9 activity at 25 uM by colorimetric assay).
Format: functional, cell-based
Summary of the method: as §3

For `O=C1CCCCN1c1ccccc1C#C/C=C\C#Cc1ccccc1C(F)(F)F`, the Activity was “Active”.

The molecules below were run on K562 (assay: Induction of apoptosis in human K562 cells assessed as increase in caspase-9 activity at 50 uM by colorimetric assay).
Format: functional, cell-based
Summary of the method: as §3

`O=C1CCCCN1c1ccccc1C#C/C=C\C#Cc1ccccc1C(F)(F)F` was tested, and the Activity was “Active”.

The molecules below were run on K562 (assay: Induction of apoptosis in human K562 cells assessed as upregulation of Bax protein level after 24 hrs by Western blot).
Format: functional, cell-based
Summary of the method: (§4)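 Cells were dosed at several concentrations for 24 h and lysed in Tris-HCl pH 7.5 NP-40 buffer with phosphatase inhibitors. Equal protein was run on SDS-PAGE and transferred to PVDF. Membranes were blocked with 5% nonfat milk in TBST for 1 h, then immunoblotted.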

With `O=C1CCCCN1c1ccccc1C#C/C=C\C#Cc1ccccc1C(F)(F)F` the Activity was “Dose-dependent effect”.

Each molecule was assayed on K562 (assay: Induction of apoptosis in human K562 cells assessed as down-regulation of Bcl2 protein level after 24 hrs by Western blot).
Format: functional, cell-based
Summary of the method: as §4

For `O=C1CCCCN1c1ccccc1C#C/C=C\C#Cc1ccccc1C(F)(F)F`, the Activity was “Dose-dependent effect”.

These molecules were tested on K562 (assay: Induction of apoptosis in human K562 cells assessed as downregulation of XIAP protein level after 24 hrs by Western blot).
Format: functional, cell-based
Summary of the method: as §4

`O=C1CCCCN1c1ccccc1C#C/C=C\C#Cc1ccccc1C(F)(F)F` was tested, and the Activity was “Dose-dependent effect”.

What follows are molecules tested on K562 (assay: Induction of apoptosis in human K562 cells assessed as PARP cleavage after 24 hrs by Western blot).
Format: functional, cell-based
Summary of the method: as §4

In the case of `O=C1CCCCN1c1ccccc1C#C/C=C\C#Cc1ccccc1C(F)(F)F`, the Activity is reported as “Active”.

The molecules below were run on K562 (assay: Induction of apoptosis in human K562 cells assessed as cytochrome-C release after 24 hrs by Western blot).
Format: functional, cell-based
Summary of the method: as §4

In the case of `O=C1CCCCN1c1ccccc1C#C/C=C\C#Cc1ccccc1C(F)(F)F`, the Activity is reported as “Dose-dependent effect”.
